Source: ChEMBL document CHEMBL2346637, “Effects of alkyl side chain modification of coenzyme Q10 on mitochondrial respiratory chain function and cytoprotection” (Bioorg Med Chem, 2013)

Columns and labels:
[1] = system: CCRF-CEM; assay: Cytoprotective effect in human CEM cells assessed as reduction of diethyl maleate-induced oxidative stress measured cell viability at 0.5 uM incubated for 17 hrs prior to diethyl maleate challenge measured after 6 hrs by trypan blue exclusion assay relative to untreated control; type: functional
Procedure, shortened: (§1)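 CEM cells seeded at 5 × 10⁵ cells/mL with compound and held 17 h at 37 °C, 5% CO₂. Oxidative stress then induced with 5 mM DEM for 6 h. Viability counted on a hemocytometer by 0.4% trypan blue exclusion and expressed as percent of untreated control (untreated = 100%). Means ± S.E.M., n = 3.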

[2] = system: CCRF-CEM; assay: (§2) Blockade of diethyl maleate-induced mitochondrial membrane potential collapse in human CEM cells assessed as cells with intact mitochondrial membrane potential at 0.5 uM incubated for 16 hrs prior to diethyl maleate challenge measured after 120 mins by TMRM-based flow cytometric analysis (reference value: 12%); type: functional
Procedure, shortened: (§3)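 Pretreatment: CEM cells (5 × 10⁵) with or without compound for 16 h, then 5 mM DEM for 120 min. Cells washed and resuspended in PBS with glucose, stained with 250 nM TMRM for 15 min at 37 °C in the dark, washed, and read at once by flow cytometry (488 nm excitation, FL2-H). 10,000 events per run. Percentage of cells with intact potential taken from the top-right quadrant. FCCP served as depolarized control. Means ± SEM of three independent experiments in duplicate.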

[3] = species on record: Bos taurus; assay: Inhibition of NADH oxidase in bovine heart submitochondrial particles at 5 uM after 5 mins by spectrophotometric analysis relative to untreated control; parameters: scale not given: the % may be the effect or the level left
Procedure, shortened: (§4)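 Bovine heart SMPs, stored in 0.25 M sucrose/10 mM Tris–HCl pH 7.4, were assayed at 30 µg protein/mL in 50 mM Hepes pH 7.5 with 5 mM MgCl₂ at 30 °C. SMPs pre-equilibrated with inhibitor for 5 min. NADH oxidation followed at 340 nm (ε 6.22 mM⁻¹ cm⁻¹). Initial rates taken from the linear trace and expressed relative to untreated control.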

[4] = system: CCRF-CEM; assay: Cytoprotective effect in human CEM cells assessed as reduction of diethyl maleate-induced oxidative stress measured cell viability at 1 uM incubated for 17 hrs prior to diethyl maleate challenge measured after 6 hrs by trypan blue exclusion assay relative to untreated control; type: functional; procedure, shortened: as §1
[5] = system: CCRF-CEM; assay: Cytoprotective effect in human CEM cells assessed as reduction of diethyl maleate-induced oxidative stress measured cell viability at 0.1 uM incubated for 17 hrs prior to diethyl maleate challenge measured after 6 hrs by trypan blue exclusion assay relative to untreated control; type: functional; procedure, shortened: as §1
[6] = Effect on cellular respiration in rat RGC5 cells assessed as increase in mitochondrial oxygen consumption at 10 uM after 24 hrs by fluorescence assay relative to vehicle-treated control; type: functional
Procedure, shortened: (§5)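 RGC-5 cells (DMEM, 10% FBS, phenol-red free) at 70,000 per well in 384-well oxygen biosensor plates, allowed to attach 20–30 min. Compounds added from DMSO stock via PBS dilution, final 3 or 10 µM, 0.1% DMSO. Six vehicle and six FCCP wells per plate. Incubated at 37 °C, 5% CO₂ for 1.5 or 24 h. Fluorescence read at 485/630 nm and expressed as fold change over vehicle at each time point. Two-tailed t test.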

[7] = Inhibition of NADH-ubiquinone oxidoreductase activity in bovine heart submitochondrial particles using coenzyme Q1 as substrate after 5 mins by spectrophotometric analysis; parameters: species or system Bos taurus
Procedure, shortened: (§6)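 Twelve micrograms of bovine heart SMPs incubated 5 min at 39 °C with compound in 50 mM phosphate buffer, pH 7.4, with 0.25 M sucrose, 1 mM MgCl₂, antimycin A and 2 mM KCN. Reaction started with NADH and coenzyme Q₁ (each 50 µM). Decrease in NADH absorbance read at 340 nm. IC₅₀ and maximum achievable inhibition reported.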

[8] = Effect on cellular respiration in rat RGC5 cells assessed as increase in mitochondrial oxygen consumption at 3 uM after 24 hrs by fluorescence assay relative to vehicle-treated control; type: functional; procedure, shortened: as §5
[9] = system: CCRF-CEM; assay: Cytoprotective effect in human CEM cells assessed as reduction of diethyl maleate-induced oxidative stress measured cell viability at 5 uM incubated for 17 hrs prior to diethyl maleate challenge measured after 6 hrs by trypan blue exclusion assay relative to untreated control; type: functional; procedure, shortened: as §1
[10] = species on record: Bos taurus; assay: Inhibition of NADH oxidase in bovine heart submitochondrial particles at 10 uM after 5 mins by spectrophotometric analysis relative to untreated control; parameters: scale not given: the % may be the effect or the level left; procedure, shortened: as §4
[11] = system: CCRF-CEM; assay: Antioxidant activity in human CEM cells assessed as suppression of diethyl maleate-induced ROS production at 2.5 uM incubated for 16 hrs prior to diethyl maleate challenge measured after 1 hr by DCFH-DA staining-based flow cytometric analysis relative to untreated control; type: functional
Procedure, shortened: (§7)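 CEM cells (5 × 10⁵ in 1 mL) preincubated with compound 16 h at 37 °C, 5% CO₂; then 5 mM DEM for 1 h. Cells washed in PBS and loaded with 10 µM DCFH-DA for 25 min at 37 °C in the dark, then washed twice. Read by flow cytometry, 488 nm excitation, FL1-H 530 nm channel, 10,000 events after debris gating.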

[12] = Effect on cellular respiration in rat RGC5 cells assessed as increase in mitochondrial oxygen consumption at 3 uM after 1.5 hrs by fluorescence assay relative to vehicle-treated control; type: functional; procedure, shortened: as §5
[13] = system: CCRF-CEM; assay: Antioxidant activity in human CEM cells assessed as suppression of diethyl maleate-induced ROS production at 1 uM incubated for 16 hrs prior to diethyl maleate challenge measured after 1 hr by DCFH-DA staining-based flow cytometric analysis relative to untreated control; type: functional; procedure, shortened: as §7
[14] = species on record: Bos taurus; assay: Inhibition of NADH oxidase in bovine heart submitochondrial particles at 1 uM after 5 mins by spectrophotometric analysis relative to untreated control; parameters: scale not given: the % may be the effect or the level left; procedure, shortened: as §4
[15] = system: CCRF-CEM; assay: as §2, with “1” for “0.5”; type: functional; procedure, shortened: as §3
[16] = Effect on cellular respiration in rat RGC5 cells assessed as increase in mitochondrial oxygen consumption at 10 uM after 1.5 hrs by fluorescence assay relative to vehicle-treated control; type: functional; procedure, shortened: as §5
[17] = species on record: Bos taurus; assay: Inhibition of NADH-ubiquinone oxidoreductase activity in bovine heart submitochondrial particles using coenzyme Q1 as substrate after 5 mins by spectrophotometric analysis relative to untreated control; procedure, shortened: as §6

Structure (SMILES) | activity [3] | IC50 [7] | activity [10] | activity [14] | Imax [17] | Activity [1] | Activity [2] | Activity [4] | Activity [5] | fold change (FC) [6] | fold change (FC) [8] | Activity [9] | Activity [11] | fold change (FC) [12] | Activity [13] | Activity [15] | fold change (FC) [16]
CCCCCCCCCCC1=C(C)C(=O)C(OC)=C(OC)C1=O [DECYLUBIQUINONE] | 83.3% | > 30 µM | 61.5% | 93.5% | – | 62% | 78% | 79% | 69% | 1.08 | 0.99 | 87% | 95% | 1.19 | 80% | 88% | 1.2
COC1=C(OC)C(=O)C(CCCCCCCCCCN=[N+]=[N-])=C(C)C1=O | 75% | > 30 µM | 64% | 89.8% | – | 21% | 50% | 72% | 11% | 1.01 | 1.68 | 92% | 87% | 1.01 | 71% | 65% | 0.97
CCCCCCCCCCCCCCCC1=C(C)C(=O)C(OC)=C(OC)C1=O | 66.3% | > 30 µM | 59.7% | 85.2% | – | 87% | 86% | 90% | 82% | 1.52 | 1.49 | 94% | 100% | 1.14 | 100% | 92% | 1.15

Second part, led by results:

activity [3] | IC50 [7] | activity [10] | activity [14] | Imax [17] | Structure (SMILES) | Activity [1] | Activity [2] | Activity [4] | Activity [5] | fold change (FC) [6] | fold change (FC) [8] | Activity [9] | Activity [11] | fold change (FC) [12] | Activity [13] | Activity [15] | fold change (FC) [16]
20.3% | 5.8 µM | 13.4% | 58.3% | 75% | COC1=C(OC)C(=O)C(CCCCCCCCCCO)=C(C)C1=O [IDEBENONE] | 38% | 35% | 71% | 25% | 0.98 | 0.98 | 74% | 65% | 1.12 | 45% | 59% | 0.99
50.6% | 14.7 µM | 36.2% | 68.3% | 69% | COC1=C(OC)C(=O)C(CCCCCCCCC(C)(C)C)=C(C)C1=O | 43% | 70% | 72% | 9% | 1.16 | 1.55 | 93% | 100% | 1.08 | 88% | 85% | 1.05
81.9% | 14.9 µM | 78.7% | 88.3% | 55.4% | COC1=C(OC)C(=O)C(CCCCCCCCCCC2CCCCC2)=C(C)C1=O | 83% | 84% | 87% | 76% | 1.51 | 1.06 | 93% | 100% | 1.17 | 100% | 91% | 1.21
